From ChEMBL document CHEMBL4138220, “A fluorine scan of a tubulin polymerization inhibitor isocombretastatin A-4: Design, synthesis, molecular modelling, and biological evaluation” (Eur J Med Chem, 2018)

tested on: not listed separately; test: Intrinsic clearance in human liver microsomes at 5 uM preincubated for 5 mins followed by NADPH addition measured after 45 mins by UPLC-MS/MS analysis; format: ADME, microsome; conditions: read-out: CLH

| SMILES | microsomal CLint at 5 µM |
| --- | --- |
| C=C(c1ccc(OC)c(N)c1)c1cc(OC)c(OC)c(OC)c1 | 46 µL/min/mg |
| COc1ccc(C(=C(F)F)c2cc(OC)c(OC)c(OC)c2)cc1O | 64 µL/min/mg |

tested on: not listed separately; test: Induction of basal contraction tone in isolated Wistar rat aorta rings at 10 uM after 10 mins in presence K60 solution (reference value: 0.2 +/- 0.2%); format: tissue-based; conditions: not given

| SMILES | Activity |
| --- | --- |
| C=C(c1ccc(OC)c(N)c1)c1cc(OC)c(OC)c(OC)c1 | 1.6% |

tested on: HCT-116; test: Antiproliferative activity against human HCT116 cells after 72 hrs by resazurin-based fluorescence assay; format: functional, cell-based; conditions: HCT-116, 72 h

| SMILES | IC50 |
| --- | --- |
| COc1cc(C(C)c2ccc(OC(F)(F)F)c(F)c2)cc(OC)c1OC (stereo not given) | 5000 nM |
| C=C(c1ccc(OC)c(N)c1)c1cc(OC)c(OC)c(OC)c1 | 2 nM |
| COc1ccc(C(=C(F)F)c2cc(OC)c(OC)c(OC)c2)cc1O | 2 nM |

tested on: not listed separately; test: Metabolic stability in human plasma at 5 uM after 120 mins by UPLC-MS/MS analysis; format: ADME, cell-free; conditions: read-out: Stability
Method in brief: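 Compound at 5 µM in human plasma at 37°C, sampled from 0 to 120 min. Stopped with acetonitrile, centrifuged, supernatant dried under nitrogen and reconstituted in 0.2% formic acid water/methanol 75/25. Measured by UPLC-MS/MS as % remaining. Procaine was the positive control.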

| SMILES | remaining at 2 h, 5 µM |
| --- | --- |
| C=C(c1ccc(OC)c(N)c1)c1cc(OC)c(OC)c(OC)c1 | 94% |
| COc1ccc(C(=C(F)F)c2cc(OC)c(OC)c(OC)c2)cc1O | 100% |

tested on: K562; test: Antiproliferative activity against human K562 cells after 72 hrs by resazurin-based fluorescence assay; format: functional, cell-based; conditions: K562, 72 h
Method in brief: (§1)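 CellTiter-Blue viability. Cells plated at 5 × 10^3 per well and cultured 24 h, then given compound in DMSO (under 0.1%) for 72 h. Resazurin added for 2 h, fluorescence read at ex 560/em 590 nm. […] Run in triplicate. U87-MG grown in DMEM (4.5 g/L glucose, 10% FCS, 1% glutamine). K562, K562R (doxorubicin-resistant), A549 and MCF7 grown in RPMI 1640 (10% FCS, 1% glutamine). All kept at 37 °C, 5% CO2.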

| SMILES | IC50 |
| --- | --- |
| C=C(c1ccc(OC)c(N)c1)c1cc(OC)c(OC)c(OC)c1 | 5 nM |
| COc1ccc(C(=C(F)F)c2cc(OC)c(OC)c(OC)c2)cc1O | 2.2 nM |

tested on: not listed separately; test: Inhibition of sheep brain tubulin polymerization assessed as reduction in rate of microtubule assembly by DAPI-fluorescence based assay; parameters: species or system Ovis aries; conditions: not given
Method in brief: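 Sheep brain tubulin purified by two assembly–disassembly cycles, about 10 µM in buffer at pH 6.6 with MgCl2, EGTA and 1 mm GTP. Assembly followed continuously at 37 °C by DAPI fluorescence. IC50 is the concentration halving the maximum assembly rate versus no compound. Reference compounds run the same day. Average of three experiments.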

| SMILES | IC50 |
| --- | --- |
| C=C(c1ccc(OC)c(N)c1)c1cc(OC)c(OC)c(OC)c1 | 2200 nM |
| COc1ccc(C(=C(F)F)c2cc(OC)c(OC)c(OC)c2)cc1O | 2000 nM |

tested on: A549; test: Antiproliferative activity against human A549 cells after 72 hrs by resazurin-based fluorescence assay; format: functional, cell-based; conditions: A549, 72 h

| SMILES | IC50 |
| --- | --- |
| C=C(c1ccc(OC)c(N)c1)c1cc(OC)c(OC)c(OC)c1 | 7 nM |
| COc1ccc(C(=C(F)F)c2cc(OC)c(OC)c(OC)c2)cc1O | 2 nM |

tested on: not listed separately; test: Metabolic stability in human liver microsomes at 5 uM preincubated for 5 mins followed NADPH addition measured after 120 mins by UPLC-MS/MS analysis; format: ADME, microsome; conditions: read-out: Stability

| SMILES | remaining at 2 h, 5 µM |
| --- | --- |
| C=C(c1ccc(OC)c(N)c1)c1cc(OC)c(OC)c(OC)c1 | 11.6% |
| COc1ccc(C(=C(F)F)c2cc(OC)c(OC)c(OC)c2)cc1O | 5% |

tested on: MCF7; test: Antiproliferative activity against human MCF7 cells after 72 hrs by resazurin-based fluorescence assay; format: functional, cell-based; conditions: MCF7, 72 h; method in brief: as §1

| SMILES | IC50 |
| --- | --- |
| C=C(c1ccc(OC)c(N)c1)c1cc(OC)c(OC)c(OC)c1 | 2.9 nM |
| COc1ccc(C(=C(F)F)c2cc(OC)c(OC)c(OC)c2)cc1O | 0.6 nM |

tested on: not listed separately; test: Increase in PGF2alpha-induced contractile response in isolated Wistar rat aorta rings at 10 uM after 10 mins; format: tissue-based; conditions: not given
Method in brief: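 Rat aortic rings 2–3 mm in PSS at 37°C, 95% O₂/5% CO₂, pH 7.4, isometric tension at 2 g resting force. Rings were kept if K60 contraction was ≥1.5 g and ACh (10 µM) relaxation ≥15%. Compound (10 µM) or DMSO 0.1% was given for 10 min, then cumulative PGF2α 1 nM–30 µM. Hill fits gave pD2 and Emax as % of K60. N = 6.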

| SMILES | pD2 |
| --- | --- |
| C=C(c1ccc(OC)c(N)c1)c1cc(OC)c(OC)c(OC)c1 | 5.79 |

tested on: K-562R; test: Antiproliferative activity against human K562R cells after 72 hrs by resazurin-based fluorescence assay; format: functional, cell-based; conditions: not given; method in brief: as §1

| SMILES | IC50 |
| --- | --- |
| C=C(c1ccc(OC)c(N)c1)c1cc(OC)c(OC)c(OC)c1 | 2 nM |
| COc1ccc(C(=C(F)F)c2cc(OC)c(OC)c(OC)c2)cc1O | 0.2 nM |

tested on: not listed separately; test: Metabolic stability in human liver microsomes at 5 uM after 120 mins in absence of NADPH by UPLC-MS/MS analysis; format: ADME, microsome; conditions: read-out: Stability

| SMILES | remaining at 2 h, 5 µM |
| --- | --- |
| C=C(c1ccc(OC)c(N)c1)c1cc(OC)c(OC)c(OC)c1 | 6% |
| COc1ccc(C(=C(F)F)c2cc(OC)c(OC)c(OC)c2)cc1O | 20% |

tested on: U-87 MG; test: Antiproliferative activity against human U87 cells after 72 hrs by resazurin-based fluorescence assay; format: functional, cell-based, U-87MG ATCC; conditions: not given; method in brief: as §1

| SMILES | IC50 |
| --- | --- |
| C=C(c1ccc(OC)c(N)c1)c1cc(OC)c(OC)c(OC)c1 | 9 nM |
| COc1ccc(C(=C(F)F)c2cc(OC)c(OC)c(OC)c2)cc1O | 0.3 nM |
